ChEMBL document CHEMBL1671697, “Lipophilic bisphosphonates are potent inhibitors of Plasmodium liver-stage growth” (Antimicrob Agents Chemother, 2010)
Several values for one entry are separate records, joined by “and”; a condition that tells them apart may be missing. Equal entries are not always repeated. Activity calls are given as the source filed them. The calls are words filed in the database; no cut-off is given here.

Tests used:
[1] = test system: Plasmodium berghei; assay: Antimalarial activity against Plasmodium berghei NK65 infected in human HepG2 cells after 48 hrs by RT-PCR; format: functional, organism-based; details: NK65, HepG2, 48 h
How it was run: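 P. berghei NK65 sporozoites (10,000 per well) added to human HepG2 monolayers seeded the day before, in DMEM with 10% FBS, with compound diluted in PBS; 37°C, 5% CO2, 48 h. Medium and compound were renewed at 24 h. Parasite 18S rRNA copies were quantified by real-time PCR against a plasmid standard and expressed relative to untreated control. IC50 was obtained by nonlinear regression.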

[2] = Cytotoxicity against human HepG2 cells after 22 hrs; format: cell-based; details: read-out: TC50
How it was run: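 HepG2 cells were seeded at 70% confluence the day before treatment, then exposed to a range of inhibitor concentrations for 22 h at 37°C, 5% CO2. CellTiter One reagent was then added for 2 h more, and OD495 was read. IC50 (TC50) was fit by nonlinear regression of percent viable cells against concentration.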

[3] = test system: Plasmodium berghei; assay: Antiplasmodial activity against Plasmodium berghei NK65 infected in 12 wk old BALB/c mouse assessed as prepatent period at 20 mg/kg, ip administered once daily via regimen of 1 preinfection, on day of infection followed by regimen of 1 day post infection for 3 days by microscopic analysis; format: functional; details: route intraperitoneal
[4] = test system: Plasmodium berghei; assay: Antiplasmodial activity against Plasmodium berghei NK65 infected in 12 wk old BALB/c mouse assessed as prepatent period at 5 mg/kg, ip administered once daily on the day of infection followed by day 1 postinfection for 2 days by microscopic analysis; format: functional; details: route intraperitoneal
[5] = test system: Plasmodium berghei; assay: Antiplasmodial activity against Plasmodium berghei NK65 infected in 12 wk old BALB/c mouse assessed as prepatent period at 17 mg/kg, ip administered once daily on the day of infection followed by day 1 postinfection for 2 days by microscopic analysis; format: functional; details: route intraperitoneal
[6] = test system: Plasmodium berghei; assay: Antiplasmodial activity against Plasmodium berghei NK65 infected in 8 wk old C57BL/6 mouse assessed as prepatent period at 20 mg/kg, ip administered once daily via a regimen of day 1 pre-infection, on the day of infection followed by day 1, 2 and 3 days postinfection […] by microscopic analysis; format: functional; details: route intraperitoneal
[7] = test system: Plasmodium berghei; assay: Antiplasmodial activity against Plasmodium berghei NK65 infected in 8 wk old C57BL/6 mouse assessed as prepatent period at 20 mg/kg, ip administered once daily via regimen of […], on the day of infection followed by day 1 postinfection for 4 days by microscopic analysis; format: functional; details: route intraperitoneal
[8] = test system: Plasmodium berghei; assay: Antiplasmodial activity against Plasmodium berghei NK65 infected in 12 wk old C57BL/6 mouse assessed as prepatent period at 20 mg/kg, ip administered once daily via a regimen of day 1 pre-infection, on the day of infection followed by day 1 postinfection for 3 days by microscopic analysis; format: functional; details: route intraperitoneal
[9] = test system: Plasmodium berghei; assay: Antiplasmodial activity against Plasmodium berghei NK65 infected in 12 wk old C57BL/6 mouse assessed as prepatent period at 10 mg/kg, ip administered once daily via a regimen of day 2, 1 days pre-infection, on the day of infection followed by day 1 postinfection for 4 days by microscopic analysis; format: functional, organism-based; design: dose 10 mg/kg
[10] = test system: Plasmodium berghei; assay: Antiplasmodial activity against Plasmodium berghei NK65 infected in 12 wk old C57BL/6 mouse assessed as prepatent period at 10 mg/kg, ip administered once daily via a regimen of day 1 pre-infection, on the day of infection followed by day 1 postinfection for 3 days by microscopic analysis; format: functional, organism-based; design: dose 10 mg/kg
[11] = test system: Plasmodium falciparum; assay: Antiplasmodial activity against chloroquine-sensitive Plasmodium falciparum 3D7 assessed as suppression of parasitemia by microscopic analysis
[12] = test system: Plasmodium falciparum; assay: Antiplasmodial activity against chloroquine-resistant Plasmodium falciparum W2mef assessed as suppression of parasitemia by microscopic analysis
[13] = test system: Plasmodium berghei; assay: (§1) Antiplasmodial activity against 5 X 10^6 blood stream Plasmodium berghei NK65 infected in 12 wk old C57BL/6 mouse assessed as prepatent period at 20 mg/kg, ip administered once daily via a regimen of day 2, 1 pre-infection, on the day of infection followed by day 1 and 2 postinfection for 5 days by microscopic analysis; format: functional; details: route intraperitoneal
How it was run: (§2)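 Mice, five per group, were dosed i.p. daily for 5 days and challenged on day 0 with 5 × 10^6 blood-stage P. berghei parasites. Parasitemia was monitored by blood smear, and the delay in prepatent period was recorded.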

[14] = test system: Plasmodium berghei; assay: as §1, with “assessed as delay in prepatent period” for “assessed as prepatent period”; format: functional; details: route intraperitoneal; how it was run: as §2
[15] = test system: Plasmodium berghei; assay: as §1, with “parasitemia” for “prepatent period”; format: functional; details: route intraperitoneal; how it was run: as §2
[16] = Inhibition of Plasmodium vivax GGPPS
[17] = Inhibition of Plasmodium vivax FPPS
[18] = Partition coefficient, log P of the compound; format: physicochemical; details: octanol/water
[19] = test system: Plasmodium berghei; assay: (§3) Antiplasmodial activity against 3000 Plasmodium berghei NK65 liver stage sporozoites infected in 12 wk old C57BL/6 mouse assessed as delay in prepatent period at 20 mg/kg, ip administered once daily via a regimen of day 2, 1 pre-infection, on the day of infection followed by day 1 and 2 postinfection for 5 days by microscopic analysis; format: functional; details: route intraperitoneal
How it was run: (§4)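 Mice were given compound i.p. once daily from 2 days before to 2 days after sporozoite challenge (5 doses). Challenge was 3,000 infectious P. berghei sporozoites. Parasitemia was followed by blood smear until 3–5%, then mice were sacrificed. Complete protection means no blood-stage parasites in smears; observation lasted 28 days.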

[20] = test system: Plasmodium berghei; assay: Antiplasmodial activity against Plasmodium berghei NK65 infected in 12 wk old BALB/c mouse assessed as prepatent period assessed as complete suppression of parasitemia at 20 mg/kg, ip administered once daily via a regimen of day 2, 1 pre-infection, on the day of infection followed by day 1 and 2 postinfection […] by microscopic analysis; format: functional; details: route intraperitoneal
[21] = test system: Plasmodium berghei; assay: Antiplasmodial activity against Plasmodium berghei NK65 infected in 12 wk old C57BL/6 mouse assessed as prepatent period at 0.8 mg/kg, ip administered once daily via a regimen of day 2, 1 pre-infection, on the day of infection followed by day 1, 2 and 3 days postinfection […] by microscopic analysis; format: functional; details: route intraperitoneal
[22] = test system: Plasmodium berghei; assay: as §3, with “0.8” for “20”; format: functional; details: route intraperitoneal; how it was run: as §4
[23] = test system: Plasmodium berghei; assay: Antiplasmodial activity against Plasmodium berghei NK65 infected in 12 wk old BALB/c mouse assessed as prepatent period at 5 mg/kg, ip administered once daily via a regimen of day 2, 1 pre-infection, on the day of infection followed by day 1 and 2 postinfection […] by microscopic analysis; format: functional; details: route intraperitoneal
[24] = test system: Plasmodium berghei; assay: Antiplasmodial activity against Plasmodium berghei NK65 infected in 12 wk old C57BL/6 mouse assessed as prepatent period at 0.5 mg/kg, ip administered once daily via a regimen of day 2, 1 pre-infection, on the day of infection followed by day 1 postinfection for 4 days by microscopic analysis; format: functional; details: route intraperitoneal
[25] = test system: Plasmodium berghei; assay: Antiplasmodial activity against Plasmodium berghei NK65 infected in 12 wk old C57BL/6 mouse assessed as prepatent period at 1.5 mg/kg, ip administered once daily via a regimen of day 2, 1 pre-infection, on the day of infection followed by day 1 and 2 postinfection for 5 days by microscopic analysis; format: functional; details: route intraperitoneal
[26] = test system: Plasmodium berghei; assay: as §1, with “1.5” for “20”; format: functional; details: route intraperitoneal; how it was run: as §2
[27] = test system: Plasmodium berghei; assay: (§5) Antiplasmodial activity against 5 X 10^6 blood stream Plasmodium berghei NK65 infected in 12 wk old C57BL/6 mouse assessed as delay in prepatent period at 1.5 mg/kg, ip administered once daily via a regimen of day 2, 1 pre-infection, on the day of infection followed by day 1 and 2 postinfection for 5 days by microscopic analysis; format: functional; details: route intraperitoneal; how it was run: as §2
[28] = test system: Plasmodium berghei; assay: as §5, with “parasitemia” for “delay in prepatent period”; format: functional; details: route intraperitoneal; how it was run: as §2
[29] = test system: Plasmodium berghei; assay: as §3, with “1.5” for “20”; format: functional; details: route intraperitoneal; how it was run: as §4
[30] = test system: Plasmodium berghei; assay: Antiplasmodial activity against Plasmodium berghei NK65 infected in C57BL/6 mouse assessed as completed protection of mouse, ip administered once daily via a regimen of day 2, 1 pre-infection, on day of infection followed by a regimen of day 1 and 2 post infection for 5 days measured after 28 days; format: functional, organism-based; how it was run: as §4
[31] = test system: Plasmodium berghei; assay: Antiplasmodial activity against Plasmodium berghei NK65 infected in 12 wk old C57BL/6 mouse assessed as prepatent period at 2 mg/kg, ip administered once daily via a regimen of day 2, 1 pre-infection, on the day of infection followed by day 1 and 2 postinfection for 5 days by microscopic analysis; format: functional; details: route intraperitoneal
[32] = test system: Plasmodium berghei; assay: as §3, with “2” for “20”; format: functional; details: route intraperitoneal; how it was run: as §4
[33] = test system: Plasmodium berghei; assay: Antiplasmodial activity against Plasmodium berghei NK65 infected in 14 wk old C57BL/6 mouse assessed as prepatent period at 5 mg/kg, ip administered once daily via a regimen of day 2, 1 pre-infection, on the day of infection followed by day 1 and 2 postinfection […] by microscopic analysis; format: functional, organism-based; design: dose 5 mg/kg
[34] = test system: Plasmodium berghei; assay: Antiplasmodial activity against Plasmodium berghei NK65 infected in 12 wk old C57BL/6 mouse assessed as prepatent period at 5 mg/kg, ip administered once daily via a regimen of day 2, 1 pre-infection, on the day of infection followed by day 1 and 2 postinfection for 5 days by microscopic analysis; format: functional; details: route intraperitoneal
[35] = test system: Plasmodium berghei; assay: as §3, with “5” for “20”; format: functional; details: route intraperitoneal; how it was run: as §4

NCCC(O)(P(=O)(O)O)P(=O)(O)O [PAMIDRONIC ACID]
IC50 [1]: > 200 µM

O=P(O)(O)C(O)(Cc1cccnc1)P(=O)(O)O [RISEDRONIC ACID]
IC50 [1]: 16 µM | CC50 at 22 h [2]: 13000 µM | Activity [3]: 0.5 days | Activity [4]: 0.5 days | Activity [5]: 1 days | Activity [6]: 6 days | Activity [7]: 4 days | Activity [8]: 2.5 days | Activity [9]: inactive | Activity [10]: inactive | IC50 [11]: 1.2 µM | IC50 [12]: 1.4 µM | Activity [13]: 2 days | Activity [14]: 1 days | Activity [15]: 0.09% | IC50 [16]: 1.1 µM | Ki [16]: 0.024 µM | IC50 [17]: 1.7 µM | Ki [17]: 0.048 µM | logP [18]: -5.5 | Activity [19]: 4 days | Activity [20]: 8 days and 3 days

CCCCCCCCN(C)CC(P(=O)(O)O)P(=O)(O)O
IC50 [1]: 8.8 µM | CC50 at 22 h [2]: 1000 µM | Activity [21]: 7 days | IC50 [11]: 0.65 µM | IC50 [12]: 2 µM | IC50 [16]: 0.63 µM | Ki [16]: 0.015 µM | IC50 [17]: 1.5 µM | Ki [17]: 0.043 µM | logP [18]: -4.1 | Activity [22]: 3 days

CCCCCCCCCCOc1ccc[n+](CC(P(=O)([O-])O)P(=O)(O)O)c1 (configuration not stated)
IC50 [1]: 10 µM | CC50 at 22 h [2]: 2000 µM | Activity [23]: >28 days | Activity [24]: 3 days | Activity [25]: >28 days | IC50 [11]: 0.67 µM | IC50 [12]: 0.59 µM | Activity [26]: 5 days | Activity [27]: 4 days | Activity [28]: 0.01% | IC50 [16]: 0.56 µM | Ki [16]: 0.013 µM | IC50 [17]: 1.5 µM | Ki [17]: 0.043 µM | logP ([18]; read-out: logP): -1.2 | Activity [29]: >28 days | Activity [30]: Active

CC[C@H](C)C(=O)O[C@H]1C[C@H](O)C=C2C=C[C@H](C)[C@H](CC[C@@H](O)C[C@@H](O)CC(=O)O)[C@H]21 [PRAVASTATIN SODIUM]
IC50 [1]: > 200 µM

CCCCCCCCCCN(C)CC(P(=O)(O)O)P(=O)(O)O
IC50 [1]: 8 µM | CC50 at 22 h [2]: 1000 µM | Activity [31]: 9 days | IC50 [11]: 0.45 µM | IC50 [12]: 2.2 µM | IC50 [16]: 0.7 µM | Ki [16]: 0.016 µM | IC50 [17]: 1.5 µM | Ki [17]: 0.043 µM | logP ([18]; read-out: logP): -3.4 | Activity [32]: 5 days

COC(=O)[C@H](CC(C)C)NC(=O)c1ccc(NC[C@@H](N)CS)cc1-c1cccc2ccccc12
IC50 [1]: 30 µM | Activity [33]: inactive | Activity [34]: 4 days | Activity [35]: 0 days
